Measurements published in ChEMBL document CHEMBL2163230, “Identification of a glutathione peroxidase inhibitor that reverses resistance to anticancer drugs in human B-cell lymphoma cell lines” (Bioorg Med Chem Lett, 2012).
Values belong to the molecule of their own block, whether it stands above or below them. The source made the active and inactive calls. No cut-off for these calls is given here.

How the values were obtained:
[1] = Resistance ratio of IC50 for human etoposide-resistant DOGUM cells to IC50 for human DOGUM cells; format: functional
[2] = Cytotoxicity against human etoposide-resistant DOGUM cells after 72 hrs by MTT assay; format: functional, cell-based
Method in brief: (§1)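 Cells from two patients with chemotherapy-resistant non-Hodgkin B-cell lymphoma. Resistant sublines were made by exposure to methotrexate, etoposide, cisplatin or bortezomib in culture over 2–3 months. Microtiter MTT assay, giving the IC50 as mean ± SD of 3 or more independent experiments. Drugs were tested alone and with co-incubation with 25 µM inhibitor.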

[3] = Cytotoxicity against human DOGUM cells after 72 hrs by MTT assay; format: functional, cell-based; method in brief: as §1
[4] = Resistance ratio of IC50 for human etoposide-resistant GUMBUS cells to IC50 for human GUMBUS cells; format: functional
[5] = Cytotoxicity against human etoposide-resistant GUMBUS cells after 72 hrs by MTT assay; format: functional, cell-based; method in brief: as §1
[6] = Cytotoxicity against human GUMBUS cells after 72 hrs by MTT assay; format: functional, cell-based; method in brief: as §1
[7] = Cytotoxicity against human methotrexate-resistant DOGUM cells after 72 hrs by MTT assay; format: functional, cell-based; method in brief: as §1
[8] = Cytotoxicity against human methotrexate-resistant GUMBUS cells after 72 hrs by MTT assay; format: functional, cell-based; method in brief: as §1
[9] = Cytotoxicity against human bortezomib-resistant DOGUM cells after 72 hrs by MTT assay; format: functional, cell-based; method in brief: as §1
[10] = Cytotoxicity against human bortezomib-resistant GUMBUS cells after 72 hrs by MTT assay; format: functional, cell-based; method in brief: as §1
[11] = Resistance ratio of IC50 for human bortezomib-resistant GUMBUS cells to IC50 for human GUMBUS cells; format: functional
[12] = Resistance ratio of IC50 for human bortezomib-resistant DOGUM cells to IC50 for human DOGUM cells; format: functional
[13] = target: T1, Glutathione reductase, mitochondrial (Homo sapiens) (UniProt P00390); assay: Inhibition of glutathione reductase up to 200 uM
T1 sequence (whole entry): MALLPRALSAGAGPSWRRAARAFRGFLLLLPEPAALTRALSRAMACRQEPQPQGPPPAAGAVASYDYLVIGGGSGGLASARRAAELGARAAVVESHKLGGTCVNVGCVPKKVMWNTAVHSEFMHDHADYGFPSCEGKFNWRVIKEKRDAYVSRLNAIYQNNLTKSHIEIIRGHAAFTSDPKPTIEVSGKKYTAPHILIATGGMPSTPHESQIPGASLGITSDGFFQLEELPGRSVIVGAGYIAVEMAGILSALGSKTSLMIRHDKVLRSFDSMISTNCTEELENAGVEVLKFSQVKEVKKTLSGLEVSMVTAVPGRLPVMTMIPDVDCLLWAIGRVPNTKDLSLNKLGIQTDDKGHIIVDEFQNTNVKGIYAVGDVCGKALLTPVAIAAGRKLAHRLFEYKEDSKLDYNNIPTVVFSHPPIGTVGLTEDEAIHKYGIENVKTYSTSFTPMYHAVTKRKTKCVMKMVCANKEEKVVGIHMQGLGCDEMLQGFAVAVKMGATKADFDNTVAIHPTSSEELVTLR
Method in brief: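 Specific glutathione reductase assay (earlier method), compound tested at up to 200 µM.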

[14] = target: T2, Glutathione peroxidase 1 (Homo sapiens) (UniProt P07203); settings: 250 uM
T2 sequence (whole entry): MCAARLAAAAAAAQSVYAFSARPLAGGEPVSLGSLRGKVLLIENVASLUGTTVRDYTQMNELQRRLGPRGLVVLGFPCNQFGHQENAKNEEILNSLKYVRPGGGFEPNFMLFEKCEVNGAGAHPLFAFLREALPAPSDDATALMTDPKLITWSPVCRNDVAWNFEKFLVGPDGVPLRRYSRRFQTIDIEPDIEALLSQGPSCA

[15] = target: T2, Glutathione peroxidase 1 (Homo sapiens); settings: 50 uM
[16] = target: T3, Glutathione peroxidase 1 (Homo sapiens, UniProt P07203); assay: Inhibition of GPx1 using gultathione as substrate by glutathione reductase-coupled assay
T3 sequence (P07203 whole entry): T2 sequence (whole entry)
Method in brief: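 GPx activity read as NADPH consumption at 340 nm. GPx oxidizes GSH to GSSG with H2O2 as co-substrate, and glutathione reductase reduces GSSG back to GSH. Earlier method, adapted to 96-well format. 0.1% Triton X-100 in all incubations to prevent compound precipitation. Docking used bovine erythrocyte GPx1.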

SMILES: COc1cc([C@@H]2c3cc4c(cc3[C@@H](O[C@@H]3O[C@@H]5CO[C@@H](C)O[C@H]5[C@H](O)[C@H]3O)[C@H]3COC(=O)[C@H]23)OCO4)cc(OC)c1O [ETOPOSIDE]
- Ratio IC50 [1]: 4
- IC50 [2]: 280 nM
- IC50 [3]: 75 nM
- Ratio IC50 [4]: 13
- IC50 [5]: 570 nM
- IC50 [6]: 42 nM

SMILES: CN(Cc1cnc2nc(N)nc(N)c2n1)c1ccc(C(=O)N[C@@H](CCC(=O)O)C(=O)O)cc1 [METHOTREXATE]
- IC50 [7]: 340 nM
- IC50 [3]: 84 nM
- IC50 [8]: 534 nM
- IC50 [6]: 24 nM

SMILES: CC(C)C[C@H](NC(=O)[C@H](Cc1ccccc1)NC(=O)c1cnccn1)B(O)O [BORTEZOMIB]
- IC50 [9]: 7 nM
- IC50 [10]: 35 nM
- IC50 [3]: 2 nM
- Ratio IC50 [11]: 6
- Ratio IC50 [12]: 4
- IC50 [6]: 6 nM

- inhibition [13]: inactive
- inhibition [14]: inactive
- inhibition [15]: 15%
- IC50 [16]: 169 µM
SMILES: Cc1nccn1CC(=O)N/N=C/c1ccc(O)cc1
